For data set [1], the target named is Sigma non-opioid intracellular receptor 1 (Cavia porcellus, UniProt Q60492). Kind of data set: Displacement of [3H]-(+)-pnetazocin from sigma1 receptor in guinea pig brain membrane incubated for 150 mins by liquid scintillation counting method. It is filed as cell membranes. (Displacement assays read how much labelled ligand stays bound in the presence of the test substance.)

The subject of data set [2] is Mus musculus. Kind of data set: Antiallodynic activity against formalin-induced nociceptive behavior in ICR mouse assessed as licking/biting time at 12.5 mg/kg, sc pre-treated for 30 mins followed by formalin-stimulation and measured up to 15 to 30 mins. The data set is classed as functional. The following applies: time min <=45. An outline of the steps:
(§1)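 Male/female unspecified ICR mice (n=10 per group) given test compound s.c. or vehicle 30% PEG 400 (4 mL/kg) 30 min before intraplantar injection of 100 µL 5% formalin (1.85% formaldehyde) into right hind paw; time spent licking/biting recorded 0-5 min (phase I) and 15-45 min (phase II); antinociception % = (LT vehicle − LT drug)/LT vehicle × 100; mean ± SEM.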

For data set [3], the system named is Mus musculus. Kind of data set: Antiallodynic activity against formalin-induced nociceptive behavior in ICR mouse assessed as licking/biting time at 25 mg/kg, sc pre-treated for 30 mins followed by formalin-stimulation and measured up to 15 to 30 mins. It is filed as functional. The following applies: time min <=45. The gist of the method:
as §1

Data set [4] concerns the target Cannabinoid receptor 2 (Homo sapiens) (UniProt P34972). Kind of data set: Inhibition of CB2 receptor (unknown origin) at 1 uM relative to control.
For data set [5], the species on record is Homo sapiens. Nature of the data set: Inhibition of adrenergic alpha1 receptor (unknown origin) at 1 uM relative to control.
Data set [6] deals with 5-hydroxytryptamine receptor 2A (Homo sapiens) (UniProt P28223). Kind of data set: Inhibition of 5HT2A receptor (unknown origin) at 1 uM relative to control.
Chain of 5-hydroxytryptamine receptor 2A (Homo sapiens) (P28223 whole entry): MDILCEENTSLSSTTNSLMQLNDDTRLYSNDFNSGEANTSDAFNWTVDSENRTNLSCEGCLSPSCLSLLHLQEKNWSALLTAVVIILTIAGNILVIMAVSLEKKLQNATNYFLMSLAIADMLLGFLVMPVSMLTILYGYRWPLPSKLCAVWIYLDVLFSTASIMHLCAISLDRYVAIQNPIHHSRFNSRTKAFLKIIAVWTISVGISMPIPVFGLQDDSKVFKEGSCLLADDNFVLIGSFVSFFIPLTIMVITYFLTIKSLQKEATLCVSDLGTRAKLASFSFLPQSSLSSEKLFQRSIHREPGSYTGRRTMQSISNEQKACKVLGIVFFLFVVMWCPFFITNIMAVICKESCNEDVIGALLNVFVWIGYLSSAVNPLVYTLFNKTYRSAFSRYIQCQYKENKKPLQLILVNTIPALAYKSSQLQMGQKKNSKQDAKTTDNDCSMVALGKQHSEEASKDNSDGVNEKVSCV
Data set [7] has as its target T1, 5-hydroxytryptamine receptor 1A (Homo sapiens) (UniProt P08908).
T1 sequence (whole entry): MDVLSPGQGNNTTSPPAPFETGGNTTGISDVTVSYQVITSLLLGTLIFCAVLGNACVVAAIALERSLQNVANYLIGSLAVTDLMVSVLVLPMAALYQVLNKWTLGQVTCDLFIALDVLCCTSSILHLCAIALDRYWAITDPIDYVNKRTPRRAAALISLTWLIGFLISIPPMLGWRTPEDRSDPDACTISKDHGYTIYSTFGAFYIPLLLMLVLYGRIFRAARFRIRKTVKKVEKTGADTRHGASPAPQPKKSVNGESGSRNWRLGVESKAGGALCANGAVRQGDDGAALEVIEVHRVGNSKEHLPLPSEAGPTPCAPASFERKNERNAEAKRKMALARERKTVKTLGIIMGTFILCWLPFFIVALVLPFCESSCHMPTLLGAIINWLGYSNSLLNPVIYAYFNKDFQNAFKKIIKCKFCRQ
Nature of the data set: Inhibition of 5HT1A receptor (unknown origin) at 1 uM relative to control.

Data set [8] concerns Mus musculus. Kind of data set: Antiallodynic activity against formalin-induced nociceptive behavior in ICR mouse assessed as licking/biting time at 50 mg/kg, sc pre-treated for 30 mins followed by formalin-stimulation and measured up to 5 mins. It is filed as functional. The note with it: time min <=35. The gist of the method: as §1
For data set [9], the target named is Histamine H3 receptor (Homo sapiens) (UniProt Q9Y5N1). Nature of the data set: Inhibition of histamine H3 receptor (unknown origin) at 1 uM relative to control.
Chain of Histamine H3 receptor (Homo sapiens) (Q9Y5N1 whole entry): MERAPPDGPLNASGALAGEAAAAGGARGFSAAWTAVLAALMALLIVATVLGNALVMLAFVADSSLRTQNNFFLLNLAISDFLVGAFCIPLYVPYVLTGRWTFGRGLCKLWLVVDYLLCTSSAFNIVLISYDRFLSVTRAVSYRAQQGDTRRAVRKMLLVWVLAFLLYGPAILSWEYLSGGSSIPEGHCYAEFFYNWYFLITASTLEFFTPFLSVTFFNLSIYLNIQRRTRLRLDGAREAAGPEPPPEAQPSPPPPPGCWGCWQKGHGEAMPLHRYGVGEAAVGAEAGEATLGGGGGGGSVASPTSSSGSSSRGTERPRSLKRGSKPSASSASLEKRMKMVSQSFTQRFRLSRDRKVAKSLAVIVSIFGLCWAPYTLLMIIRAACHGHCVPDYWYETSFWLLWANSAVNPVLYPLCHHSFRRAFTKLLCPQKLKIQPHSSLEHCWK
The species entered for data set [10] is Homo sapiens. Kind of data set: Inhibition of adrenergic alpha2 receptor (unknown origin) at 1 uM relative to control.
Data set [11] addresses Cannabinoid receptor 1 (Homo sapiens) (UniProt P21554). Nature of the data set: Inhibition of CB1 receptor (unknown origin) at 1 uM relative to control.
Data set [12] relates to Mus musculus. Kind of data set: Antiallodynic activity against formalin-induced nociceptive behavior in ICR mouse assessed as licking/biting time at 100 mg/kg, sc pre-treated for 30 mins followed by formalin-stimulation and measured up to 15 to 30 mins. It is filed as functional. The note with it: time min <=45. An outline of the steps:
as §1

Data set [13] concerns Mus musculus. Kind of data set: Antiallodynic activity against formalin-induced nociceptive behavior in ICR mouse assessed as licking/biting time at 50 mg/kg, sc pre-treated for 30 mins followed by formalin-stimulation and measured up to 15 to 30 mins. The data set is classed as functional. The following applies: time min <=45. The gist of the method:
as §1

Data set [14] has as its target Sodium-dependent serotonin transporter (Homo sapiens) (UniProt P31645). Kind of data set: Inhibition of 5-HT transporter (unknown origin) at 1 uM relative to control.
Data set [15] has as its system Mus musculus. Nature of the data set: Antiallodynic activity against formalin-induced nociceptive behavior in sc dosed ICR mouse assessed as licking/biting time pre-treated for 30 mins followed by formalin-stimulation and measured up to 15 to 30 mins. The note with it: dose 12.5-100 mg/kg, time min <=45. The data set is classed as functional. The gist of the method: as §1

The species named for data set [16] is Homo sapiens. Kind of data set: Inhibition of sigma 2 receptor (unknown origin) at 1 uM relative to control.
For data set [17], the species on record is Homo sapiens. Nature of the data set: Inhibition of NMDA receptor (unknown origin) at 1 uM relative to control.
The test system of data set [18] is Rattus norvegicus. Kind of data set: Antinociceptive activity in CCI-induced sc dosed Sprague-Dawley rat model of neuropathic pain assessed as paw withdrawal latency after 15 days. The data set is classed as functional. The note with it: 360 h, time 15 day.
Data set [19] is described as follows: Toxicity in sc dosed ICR mouse assessed as mortality after 24 hrs. The data set is classed as organism-based. The following applies: in vivo.
Data set [20] addresses Sodium-dependent noradrenaline transporter (Homo sapiens) (UniProt P23975). Nature of the data set: Inhibition of noradrenaline transporter (unknown origin) at 1 uM relative to control.
Another data set has as its target Mu-type opioid receptor (Cavia porcellus, UniProt P97266). Nature of the data set: Displacement of [3H]DAMGO from mu opioid receptor in guinea pig brain membrane incubated for 2.5 hrs by scintillation counting method. The data set is classed as cell membranes.
Data set [21] in a line: Therapeutic index, ratio of LD50 for toxicity in ICR mouse to ED50 for antiallodynic activity against formalin-induced nociceptive behavior in ICR mouse. The following applies: read-out: Ratio LD50/ED50. The gist of the method: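 TI = LD50/ED50: LD50 from s.c. acute toxicity in mice, ED50 from phase II of formalin test (s.c. dosing 30 min before formalin, 12.5–100 mg/kg).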

Data set [22] has as its system Rattus norvegicus. Kind of data set: Antinociceptive activity in CCI-induced Sprague-Dawley rat model of neuropathic pain assessed as paw withdrawal latency at 50 mg/kg, sc after 15 days. It is filed as functional, organism-based. The following applies: time 15.0 day.

Each structure is given as a SMILES string. The source made the active and inactive calls. No cut-off for these calls is given here.

Chain of Sigma non-opioid intracellular receptor 1 (Q60492 whole entry): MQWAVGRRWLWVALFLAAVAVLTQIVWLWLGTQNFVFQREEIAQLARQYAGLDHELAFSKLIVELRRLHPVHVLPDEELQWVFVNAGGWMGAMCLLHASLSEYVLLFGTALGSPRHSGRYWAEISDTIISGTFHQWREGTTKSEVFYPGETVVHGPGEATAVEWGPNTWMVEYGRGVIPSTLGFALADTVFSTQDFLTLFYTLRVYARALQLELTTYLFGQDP
Chain of Mu-type opioid receptor (P97266 whole entry): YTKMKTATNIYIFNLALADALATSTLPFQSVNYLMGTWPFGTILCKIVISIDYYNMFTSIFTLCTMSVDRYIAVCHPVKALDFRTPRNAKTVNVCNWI
Chain of Cannabinoid receptor 1 (Homo sapiens) (P21554 whole entry): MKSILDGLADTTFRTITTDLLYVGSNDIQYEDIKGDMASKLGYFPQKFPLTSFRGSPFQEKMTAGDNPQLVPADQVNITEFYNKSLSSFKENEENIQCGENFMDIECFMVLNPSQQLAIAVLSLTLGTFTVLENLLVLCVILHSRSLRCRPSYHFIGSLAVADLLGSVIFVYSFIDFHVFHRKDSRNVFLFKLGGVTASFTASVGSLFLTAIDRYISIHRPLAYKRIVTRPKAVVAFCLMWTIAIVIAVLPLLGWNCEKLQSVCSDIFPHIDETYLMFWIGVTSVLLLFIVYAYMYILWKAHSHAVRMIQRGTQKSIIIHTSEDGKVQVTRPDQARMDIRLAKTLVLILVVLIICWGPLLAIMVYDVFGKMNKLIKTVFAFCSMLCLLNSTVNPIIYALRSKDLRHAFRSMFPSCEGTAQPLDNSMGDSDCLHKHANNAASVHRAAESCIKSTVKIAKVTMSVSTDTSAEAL
Chain of Cannabinoid receptor 2 (Homo sapiens) (P34972 whole entry): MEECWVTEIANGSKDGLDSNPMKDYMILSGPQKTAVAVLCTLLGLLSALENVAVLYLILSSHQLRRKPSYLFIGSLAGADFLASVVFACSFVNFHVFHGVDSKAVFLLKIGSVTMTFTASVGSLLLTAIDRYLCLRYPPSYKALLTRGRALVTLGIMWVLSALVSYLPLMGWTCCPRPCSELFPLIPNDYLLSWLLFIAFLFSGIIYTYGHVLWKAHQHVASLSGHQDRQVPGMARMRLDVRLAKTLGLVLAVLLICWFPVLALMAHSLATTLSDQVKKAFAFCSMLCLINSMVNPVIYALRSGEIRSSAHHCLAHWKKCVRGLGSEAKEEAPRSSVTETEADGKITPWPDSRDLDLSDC
Chain of Sodium-dependent noradrenaline transporter (Homo sapiens) (P23975 whole entry): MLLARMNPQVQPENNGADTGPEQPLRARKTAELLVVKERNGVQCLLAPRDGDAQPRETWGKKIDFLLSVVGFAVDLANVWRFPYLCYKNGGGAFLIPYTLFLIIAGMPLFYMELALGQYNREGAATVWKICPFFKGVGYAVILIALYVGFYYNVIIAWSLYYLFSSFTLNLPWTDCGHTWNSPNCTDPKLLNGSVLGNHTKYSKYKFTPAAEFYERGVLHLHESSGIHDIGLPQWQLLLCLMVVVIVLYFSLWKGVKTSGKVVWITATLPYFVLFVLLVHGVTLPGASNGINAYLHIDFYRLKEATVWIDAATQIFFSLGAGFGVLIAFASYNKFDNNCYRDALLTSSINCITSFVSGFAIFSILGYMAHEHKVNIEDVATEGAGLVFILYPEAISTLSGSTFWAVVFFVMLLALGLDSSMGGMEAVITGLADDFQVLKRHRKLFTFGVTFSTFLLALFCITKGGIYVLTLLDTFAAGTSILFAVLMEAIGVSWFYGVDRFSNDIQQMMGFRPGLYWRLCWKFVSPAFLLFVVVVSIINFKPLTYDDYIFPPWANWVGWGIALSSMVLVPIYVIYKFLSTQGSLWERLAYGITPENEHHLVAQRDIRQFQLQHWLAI
Chain of Sodium-dependent serotonin transporter (Homo sapiens) (P31645 whole entry, looked up): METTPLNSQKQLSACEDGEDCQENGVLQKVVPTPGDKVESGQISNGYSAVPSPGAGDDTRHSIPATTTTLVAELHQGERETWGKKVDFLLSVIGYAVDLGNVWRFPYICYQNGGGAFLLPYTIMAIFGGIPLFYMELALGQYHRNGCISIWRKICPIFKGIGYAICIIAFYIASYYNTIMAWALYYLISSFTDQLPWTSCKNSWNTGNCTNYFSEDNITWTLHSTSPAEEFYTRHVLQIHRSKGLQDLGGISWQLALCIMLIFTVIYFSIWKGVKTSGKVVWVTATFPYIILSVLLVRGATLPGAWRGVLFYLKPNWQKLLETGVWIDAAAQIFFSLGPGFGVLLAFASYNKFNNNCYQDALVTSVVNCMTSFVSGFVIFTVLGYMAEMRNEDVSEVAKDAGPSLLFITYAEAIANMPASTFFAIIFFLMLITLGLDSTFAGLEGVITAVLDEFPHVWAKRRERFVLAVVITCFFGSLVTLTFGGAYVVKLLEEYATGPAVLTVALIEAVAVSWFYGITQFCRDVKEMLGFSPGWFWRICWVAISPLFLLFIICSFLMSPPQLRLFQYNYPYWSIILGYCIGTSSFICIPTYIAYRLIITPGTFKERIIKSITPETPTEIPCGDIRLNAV

Usually Ki stands for the dissociation constant of the complex between target and ligand, obtained from inhibition or displacement. Read a high Ki as a looser hold on the target. As to `CCC(=O)N(CCCN1CCC(Cc2ccccc2)CC1)c1ccc(OC)cc1`, the Ki in data set [1] came out at 2.2 nM.

In the case of `CCC(=O)N(CCN1CCC(CCc2ccccc2)CC1)c1ccc(OC)cc1`, the affinity in data set [1] corresponds to a Ki of 372 nM.

One may read the inhibition as the percentage by which the read-out fell short of the control. The low end stands for a weak effect, the high end for a strong effect. Usually ED50 stands for the dose that gives a 50% effect, or the effect in half of the subjects. A word on the LD50: it is the dose expected to kill half of the subjects tested. Take `CCC(=O)N(CCN1CCC(Cc2ccc(F)cc2)CC1)c1ccc(OC)cc1`: the Time in the data set with Mus musculus [2] is 201 s; with Mus musculus [3], 108 s; in the data set with Mus musculus [8] it was 21 s; in the data set with Mus musculus [12], 41 s; in the data set on Mus musculus [13] it was 63 s. The inhibition in [4] amounted to 32.6%; in the data set listed under Homo sapiens [5], 24.7%; in data set [6] it was 43.6%; in data set [7], 45.2%; in data set [9], 34.6%; in the data set listed under Homo sapiens [10], 45.9%. Also, the inhibition in data set [11] was determined as 20.8%; in data set [14] it was 10.9%; in the data set listed under Homo sapiens [16], 29.1%; in the data set listed under Homo sapiens [17] it was 14.3%; in [20], 18.5%. Also, the Activity entry with Mus musculus [15] is “Dose-dependent effect”. Further, the ED50 was found to be 15.1 mg/kg with Mus musculus [15] and 44.1 mg/kg in the data set with Rattus norvegicus [18]. The LD50 at 24 h in data set [19] turned out to be 397 mg/kg. In data set [1], this molecule registered a Ki of 1.86 nM.

Consider `CCC(=O)N(CCN1CCC(Cc2ccc(F)cc2)CC1)c1ccc(C)cc1`, for which affinity in data set [1] was put at a Ki of 2.4 nM.

In the case of `CCC(=O)N(CCN1CCC(c2ccccc2)CC1)c1ccc(OC)cc1`, the Ki in [1] was determined as 39 nM.

As to `CCC(=O)N(CCN1CCC(Cc2ccc(F)cc2)CC1)c1ccc(F)cc1`, the inhibition in [4] came to 19.9%; in the data set listed under Homo sapiens [5], 39.9%; in data set [6] it was 34.4%; in data set [7], 23%; in data set [9], 9.75%; in the data set listed under Homo sapiens [10] it was 32.3%. For the same molecule, the inhibition in data set [11] came out at 17.4%; in [14], 44.6%; in the data set listed under Homo sapiens [16] it was 31.8%; in the data set filed under Homo sapiens [17], 20.5%; in [20] it was 28.8%. For the same molecule, the Time in the data set with Mus musculus [8] came to 36 s; in the data set with Mus musculus [13], 110 s. In data set [19], the LD50 at 24 h stood at 416 mg/kg. In data set [1], this molecule came in with a Ki of 1.3 nM.

Take `CCC(=O)N(CCN1CCC(Cc2ccccc2)CC1)c1ccccn1`: the Ki in data set [1] was 402 nM.

In the case of `CCC(=O)N(CCN1CCC(Cc2ccccc2)CC1)C(C)c1ccccc1` (configuration not stated), affinity in [1] was put at a Ki of 17.4 nM.

At Mu-type opioid receptor, `C[C@H]1[C@H]2Cc3ccc(O)cc3[C@@]1(C)CCN2CCc1ccccc1` showed a Ki of 55 nM.

Molecule `CCC(=O)N(CCN1CCC(Cc2ccccc2)CC1)c1ccc(C)cc1` gave a Ki in data set [1] of 1.6 nM.

`CCC(=O)N(CCN1CCC(Cc2ccccc2)CC1)c1ncccc1F` came in with a Ki in data set [1] of 506 nM.

In data set [1], `CCC(=O)N(CCN1CCC(Cc2ccccc2)CC1)c1cc(F)c(F)c(F)c1` yielded a Ki of 573 nM.

Take `CCC(=O)N(CCc1ccccc1)CCN1CCC(Cc2ccccc2)CC1`: affinity in data set [1] was put at a Ki of 269 nM.

In [1], `CCC(=O)N(CCN1CCC(Cc2ccc(C)cc2)CC1)c1ccc(C)cc1` gave a Ki of 29 nM.

`CCC(=O)N(CCN1CCC(Cc2ccccc2)CC1)Cc1ccccc1` gave a Ki in [1] of 18.7 nM.

In data set [1], `CCC(=O)N(CCCCCN1CCC(Cc2ccccc2)CC1)c1ccc(OC)cc1` yielded a Ki of 42 nM.

With `Cc1cc(OCCN2CCOCC2)nn1-c1ccc2ccccc2c1`, the selectivity ratio in data set [21] is 12. In addition, the outcome in the data set with Mus musculus [8] and in the data set with Rattus norvegicus [22] was Active. Besides, the Time in the data set with Mus musculus [13] was 273 s. Besides, the LD50 at 24 h in data set [19] amounted to 357 mg/kg.

As for `CCC(=O)N(CCN1CCC(Cc2ccc(C)cc2)CC1)c1ccc(OC)cc1`, the affinity in [1], expressed as Ki, was 35 nM.

`CCC(=O)N(CCN1CCC(Cc2ccccc2)CC1)c1ccc(OC)cc1` came in with a Ki in data set [1] of 1.5 nM.

In [1], `CCC(=O)N(CCCCN1CCC(Cc2ccccc2)CC1)c1ccc(OC)cc1` displayed a Ki of 18 nM.

`CCC(=O)N(CCN1CCC(Cc2ccccc2)CC1)c1cccc(C(F)(F)F)n1` yielded a Ki in data set [1] of 835 nM.

Regarding `CCC(=O)N(CCN1CCC(CCCc2ccccc2)CC1)c1ccc(OC)cc1`, the Ki in data set [1] amounted to 893 nM.

`CCC(=O)N(CCN1CCC(Cc2ccc(C)cc2)CC1)c1ccc(F)cc1`: the Ki in [1] turned out to be 47 nM.

On to `C[C@@H]1[C@@H]2Cc3ccc(O)cc3[C@]1(C)CCN2CCc1ccccc1`, for which, on Mu-type opioid receptor, the Ki was 0.2 nM.
